Results on one compound are retold here after PMC8929358 (Pharmacology Research & Perspectives, 2021).

The format of data set [1] is in vivo, rat. As to conditions: oral 100 mg/kg. The method in brief:
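In Sprague Dawley rats given 100 mg/kg [14C]-labelled compound (100 μCi/kg) orally in 0.2% HPMC, heparinized blood was taken by cardiac puncture at 2–168 h. Plasma was precipitated with MeOH/ACN (50:50), dried under N2 and reconstituted. Urine (0–6, 6–24 h) and feces (0–12, 12–24, 24–48 h) were pooled and stored at −80°C. Analysis used accurate-mass LC-MS with offline radiodetection.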

Data set [2] can be described thus: Sulfate conjugation of opicapone in human liver S9. Type of data set: in vitro ADME. As to conditions: human liver S9 fraction (HLS9), pH 7.4.
Data set [3] can be described thus: Glucuronidation of opicapone in human liver microsomes. Type of data set: in vitro ADME. As to conditions: human liver microsomes (HLM), pH 7.5. On the technique in general: Microsomes from liver hold many membrane-bound enzymes, among them those of drug oxidation.
The next data set addresses T1, UGT 1A3 (Homo sapiens, UniProt P35503).
T1 sequence (P35503 29-534): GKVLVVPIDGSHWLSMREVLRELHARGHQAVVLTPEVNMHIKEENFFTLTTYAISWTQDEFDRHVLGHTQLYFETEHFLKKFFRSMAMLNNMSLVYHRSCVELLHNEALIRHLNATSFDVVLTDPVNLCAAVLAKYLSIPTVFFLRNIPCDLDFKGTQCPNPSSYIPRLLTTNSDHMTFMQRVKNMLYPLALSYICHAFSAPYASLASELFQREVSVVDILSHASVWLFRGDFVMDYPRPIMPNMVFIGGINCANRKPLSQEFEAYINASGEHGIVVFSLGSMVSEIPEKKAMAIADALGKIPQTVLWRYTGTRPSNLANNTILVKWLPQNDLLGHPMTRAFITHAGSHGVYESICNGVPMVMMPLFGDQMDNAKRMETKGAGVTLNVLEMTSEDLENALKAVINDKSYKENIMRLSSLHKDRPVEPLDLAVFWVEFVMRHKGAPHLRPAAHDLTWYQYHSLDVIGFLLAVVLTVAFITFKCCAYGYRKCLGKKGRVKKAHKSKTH
The data set is described as follows: Glucuronidation of opicapone by recombinant UGT1A3. In kind it is in vitro ADME. As to conditions: 20 μM opicapone.

A further data set concerns the target T2, UGT1A4 (Homo sapiens, UniProt P22310).
T2 sequence (P22310 29-534): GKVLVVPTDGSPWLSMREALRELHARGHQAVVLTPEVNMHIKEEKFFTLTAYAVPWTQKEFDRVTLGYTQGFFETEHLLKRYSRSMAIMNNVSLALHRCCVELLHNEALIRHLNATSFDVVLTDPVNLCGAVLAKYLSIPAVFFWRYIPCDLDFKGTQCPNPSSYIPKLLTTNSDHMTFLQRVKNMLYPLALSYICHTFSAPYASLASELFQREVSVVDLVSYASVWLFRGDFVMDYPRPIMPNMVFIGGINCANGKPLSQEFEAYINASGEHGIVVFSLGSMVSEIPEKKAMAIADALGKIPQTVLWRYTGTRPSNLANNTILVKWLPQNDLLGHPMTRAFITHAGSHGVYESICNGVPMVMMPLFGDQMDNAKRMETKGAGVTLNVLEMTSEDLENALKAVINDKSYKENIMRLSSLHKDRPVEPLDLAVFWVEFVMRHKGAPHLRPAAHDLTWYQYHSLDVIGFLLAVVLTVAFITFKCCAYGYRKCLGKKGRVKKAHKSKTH
The data set is described as follows: Glucuronidation of opicapone by recombinant UGT1A4. Type of data set: in vitro ADME. As to conditions: 20 μM opicapone; incubation period of 60 min.

The next data set concerns the target T3, UGT1A6 (Homo sapiens, UniProt P19224).
T3 sequence (P19224 27-532): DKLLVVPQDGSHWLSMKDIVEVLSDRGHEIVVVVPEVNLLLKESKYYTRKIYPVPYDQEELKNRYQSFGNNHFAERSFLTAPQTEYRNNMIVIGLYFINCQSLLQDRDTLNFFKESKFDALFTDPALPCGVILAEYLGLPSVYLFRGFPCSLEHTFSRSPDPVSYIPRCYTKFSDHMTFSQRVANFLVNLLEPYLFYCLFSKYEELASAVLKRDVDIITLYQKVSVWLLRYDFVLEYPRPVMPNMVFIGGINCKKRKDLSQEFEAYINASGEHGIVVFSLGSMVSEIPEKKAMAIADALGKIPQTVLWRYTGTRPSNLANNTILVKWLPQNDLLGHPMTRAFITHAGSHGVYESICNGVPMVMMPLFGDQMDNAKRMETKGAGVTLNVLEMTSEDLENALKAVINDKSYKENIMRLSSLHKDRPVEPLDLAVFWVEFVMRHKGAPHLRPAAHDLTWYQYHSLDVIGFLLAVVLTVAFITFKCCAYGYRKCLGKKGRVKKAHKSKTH
The data set is described as follows: Glucuronidation of opicapone by recombinant UGT1A6. Type of data set: in vitro ADME.

A further data set concerns the target T4, UGT 2B15 (Homo sapiens, UniProt P54855).
T4 sequence (P54855 24-530): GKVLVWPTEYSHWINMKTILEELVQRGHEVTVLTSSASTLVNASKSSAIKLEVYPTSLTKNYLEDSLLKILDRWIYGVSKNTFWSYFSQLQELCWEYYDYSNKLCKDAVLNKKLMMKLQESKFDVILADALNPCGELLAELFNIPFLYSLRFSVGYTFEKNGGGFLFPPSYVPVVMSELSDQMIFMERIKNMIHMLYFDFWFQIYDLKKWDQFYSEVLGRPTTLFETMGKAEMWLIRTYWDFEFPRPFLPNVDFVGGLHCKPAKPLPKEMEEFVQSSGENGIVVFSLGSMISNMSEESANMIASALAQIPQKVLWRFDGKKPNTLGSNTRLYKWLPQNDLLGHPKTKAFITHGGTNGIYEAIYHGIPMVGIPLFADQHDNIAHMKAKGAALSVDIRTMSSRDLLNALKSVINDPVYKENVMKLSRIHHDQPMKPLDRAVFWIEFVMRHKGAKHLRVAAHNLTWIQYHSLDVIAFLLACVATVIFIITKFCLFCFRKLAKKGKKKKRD
The data set is described as follows: Glucuronidation of opicapone by recombinant UGT2B15. Particulars: 20 μM opicapone. In kind it is in vitro ADME.

The conditions of data set [4]: healthy subjects; oral; cited from earlier work.
The conditions of data set [5]: low solubility compound; ref unpublished information; cited from earlier work.

For orientation: Km means the substrate concentration at which the rate is half of its maximum. With `Cc1c(Cl)c(C)[n+]([O-])c(Cl)c1-c1noc(-c2cc(O)c(O)c([N+](=O)[O-])c2)n1` [opicapone, 2,5‐dichloro‐3‐(5‐(3,4‐dihydroxy‐5‐nitrophenyl)‐1,2,4‐oxadiazol‐3‐yl)‐4,6‐dimethylpyridine 1‐oxide], in data set [1] (ND = not detected), the “Plasma, % of total AUC0–168 h of drug-related radioactivity” value was determined as 15.1%. Also, in data set [1] (earliest time point analyzed), the “Time of peak of unchanged opicapone in plasma” value worked out at 2 h. Besides, in [1] (feces pools 0–48 h, ND = not detected), the “Feces, % of administered dose” value stood at 6.25%. The “Urine, % of administered dose” value in data set [1] (urine pools 0–24 h, ND = not detected, 100 mg/kg) worked out at 0.1%. In addition, the Michaelis constant (Km) in data set [2] is 20.5 ± 2.6 µM; in [3], 27.9 ± 6.4 µM. Further, the “Formation of BIA 9-1106 (screening)” value on UGT 1A3, on UGT1A6 (20 μM opicapone) and at UGT 2B15 was “little amounts” throughout. Moreover, the “Metabolite formation (screening)” value on UGT1A4 is “No metabolite formation was detected”. For the same compound, at UGT1A6 (opicapone 1 to 250 μM), the “Glucuronidation kinetics (form of the rate curve)” value is given as “linear”. In addition, in data set [4], the “Apparent terminal elimination half-life (t1/2)” value is 48 to 192 min. Besides, the “Biopharmaceutics Classification System class” value in [5] is “class II”.
